Test results: ChEMBL document CHEMBL4619820, “Development of Novel AKR1C3 Inhibitors as New Potential Treatment for Castration-Resistant Prostate Cancer” (J Med Chem, 2020)
Activity calls are given as the source filed them.

Experiments:
Assay type in all cases: functional, cell-based
CWR22R [1] = experiment: Inhibition of TMPRSS2 mRNA expression in human 22Rv1 cells at 10 uM pre-incubated for 2 hrs before pregnenolone stimulation for 24 hrs by RT-qPCR analysis
Procedure, shortened: (§1)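 22Rv1 cells pretreated 2 h with test agents, then stimulated 24 h with 20 nM pregnenolone; AR, TMPRSS2 and PSA mRNA measured by RT-qPCR, given as ratio to pregnenolone-free control.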

CWR22R [2] = experiment: Inhibition of AR mRNA expression in human 22Rv1 cells at 10 uM pre-incubated for 2 hrs before pregnenolone stimulation for 24 hrs by RT-qPCR analysis; procedure, shortened: as §1
CWR22R [3] = experiment: Inhibition of PSA mRNA expression in human 22Rv1 cells at 10 uM pre-incubated for 2 hrs before pregnenolone stimulation for 24 hrs by RT-qPCR analysis; procedure, shortened: as §1
CWR22R [4] = experiment: Induction of ROS generation in human 22Rv1 cells at 10 uM by DCFH-DA dye based flow cytometric analysis
Procedure, shortened: (§2)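 22Rv1 cells exposed 3 h to 10 μM inhibitor and/or abiraterone, or 50 μM enzalutamide; intracellular ROS by flow cytometry as DCF-positive cells, percent of vehicle control.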

CWR22R [5] = experiment: Induction of apoptosis in human 22Rv1 cells pre-incubated for 2 hrs before addition of pregnenolone for 24 hrs
CWR22R [6] = experiment: Inhibition of pregnenolone-induced cell proliferation of human 22Rv1 cells at 10 uM pre-incubated for 2 hrs before pregnenolone stimulation for 72 hrs by alamar blue assay
Procedure, shortened: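 22Rv1 cells (AKR1C3- and AR-expressing) pretreated 2 h with agents, then cultured 72 h with 20 nM pregnenolone; viable cell number given as percent of pregnenolone-free control.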

CWR22R [7] = experiment: Induction of apoptosis in human 22Rv1 cells assessed as increase in cleaved caspase-3 level at 50 uM pre-incubated for 2 hrs before addition of pregnenolone for 24 hrs by Western blot analysis
Procedure, shortened: (§3)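 Apoptotic markers in 22Rv1: 2 h pretreatment with or without 10 μM inhibitor and/or 50 μM enzalutamide, then 24 h 20 nM pregnenolone; Bax/Bcl-2 ratio as percent of control; cleaved caspase-3 also by immunofluorescence with DAPI.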

CWR22R [8] = experiment: Induction of ROS generation in human 22Rv1 cells at 50 uM by DCFH-DA dye based flow cytometric analysis; procedure, shortened: as §2
CWR22R [9] = experiment: Induction of cell death in human 22Rv1 cells 50 uM pre-incubated for 2 hrs before addition of pregnenolone for 24 hrs
CWR22R [10] = experiment: Induction of apoptosis in human 22Rv1 cells assessed as effect on cleaved PARP protein expression level at 50 uM pre-incubated for 2 hrs before addition of pregnenolone for 24 hrs by Western blot analysis; procedure, shortened: as §3
CWR22R [11] = experiment: Induction of apoptosis in human 22Rv1 cells assessed as effect on cleaved caspase-3 protein expression level at 50 uM pre-incubated for 2 hrs before addition of pregnenolone for 24 hrs by Western blot analysis; procedure, shortened: as §3
CWR22R [12] = experiment: Induction of apoptosis in human 22Rv1 cells assessed as effect on Bax protein expression level at 50 uM pre-incubated for 2 hrs before addition of pregnenolone for 24 hrs by Western blot analysis; procedure, shortened: as §3

C[C@]12CC[C@H](O)CC1=CC[C@@H]1[C@@H]2CC[C@]2(C)C(c3cccnc3)=CC[C@@H]12
active: inhibition (CWR22R [1]) | inhibition (CWR22R [2]) | inhibition (CWR22R [3]) | Activity (CWR22R [4]) | Activity (CWR22R [5]) | inhibition (CWR22R [6])

CNC(=O)c1ccc(N2C(=S)N(c3ccc(C#N)c(C(F)(F)F)c3)C(=O)C2(C)C)cc1F
active: Activity (CWR22R [7]) | inhibition (CWR22R [1]) | inhibition (CWR22R [2]) | Activity (CWR22R [8]) | Activity (CWR22R [9]) | Activity (CWR22R [10]) | inhibition (CWR22R [3]) | Activity (CWR22R [11]) | inhibition (CWR22R [6]) | Activity (CWR22R [12])
